Measurements published in the array DNA melting data of Ke et al. (doi:10.1101/2024.01.08.574731).

Tests used:
[1] = melting temperature; fluorescence melt of hairpins on a sequencing array, two-state fit, raised by 9.35 °C to match UV melts; settings: sodium 0.088 M
Procedure, shortened: (§1)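 With Cy3 and quencher oligos annealed, library hairpins on a sequenced MiSeq flow cell were imaged for Cy3 fluorescence in 50 mM Na-HEPES pH 8.0, 25 mM NaCl, in 2.5 °C steps up to 60 °C. Melting temperature and folding enthalpy were derived from bootstrapped two-state fits of signals normalised to pre-quench Cy3 and to control constructs. Four replicates were combined by inverse variance, with fitted temperatures raised by 9.35 °C to match UV melts.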

[2] = folding enthalpy; higher = less favourable; fluorescence melt of hairpins on a sequencing array, two-state fit; settings: sodium 0.088 M
Procedure, shortened: as §1

Sequence | Tm [1] | folding enthalpy [2]
CGAGCCCGGAAACGGTCG (((..(((....)))))) | 37.5 °C | -20.9 kcal/mol
GTCGGCGAAAGCCCGGAC ((((((....)))..))) | 42.4 °C | -14.2 kcal/mol
GCTGCGCGAAAGCGAGC (((.(((....)))))) | 60.4 °C | -14.3 kcal/mol
GGCACTGGAAACAGTGTC (.(((((....))))).) | 54.1 °C | -37.8 kcal/mol
GGATCCGAAAGGATATCC ((((((....)))..))) | 40.7 °C | -15.2 kcal/mol
GTGGAGCGAAAGCTCAC (((.(((....)))))) | 52.1 °C | -12.1 kcal/mol
GACCGAGGAAACTCAGTC (((.(((....))).))) | 34.4 °C | -21 kcal/mol
GGAAGTCGAAAGACATCC (((.(((....))).))) | 48.2 °C | -25.2 kcal/mol
GATCTGTGTTCAGATC ((((((....)))))) | 51.7 °C | -34.2 kcal/mol
GCCGCCGAAAGGCCTGGC ((((((....)))..))) | 51 °C | -16 kcal/mol
GGGTGCCGAAAGGCCCCC (((.(((....))).))) | 66.8 °C | -15.6 kcal/mol
GGAACAACGAAAGTTTCC (((..(((....)))))) | 29.9 °C | -15.5 kcal/mol
GATCGGAAGTCCGATC ((((((....)))))) | 55.2 °C | -38.9 kcal/mol
GATCGAATTTTCGATC ((((((....)))))) | 55.1 °C | -36.1 kcal/mol
GCGGTGCCCCGC ((((....)))) | 54.3 °C | -18.8 kcal/mol
GGTGTAGGAAACTACGTC (..((((....))))..) | 29.8 °C | -9.53 kcal/mol
GTTCACGGAAACGTGAGC (.(((((....))))).) | 52.1 °C | -22.2 kcal/mol
GTGGATCGAAAGATCAC (((.(((....)))))) | 48.8 °C | -13.3 kcal/mol
GCGGACCACCGC ((((....)))) | 59.9 °C | -24.2 kcal/mol
GCTAGGCGAAAGCCGCGC ((..(((....)))..)) | 62 °C | -16.9 kcal/mol
GCGCTAGCGAAAGCTCGC (((..(((....)))))) | 45.4 °C | -10.7 kcal/mol
GCCTTCGAAAGAATGGGC ((((((....)))..))) | 42.5 °C | -28.1 kcal/mol
GATCTTAACAAAGATC ((((((....)))))) | 42.5 °C | -33 kcal/mol

Sequence | Tm [1] | folding enthalpy [2]
CGGACCGGAAACGGCCG (((.(((....)))))) | 56 °C | -28.9 kcal/mol
GCCGGGGGAAACCTCGGC ((((.((....)).)))) | 66.7 °C | -37.9 kcal/mol
GCAAGAGCGAAAGCTTGC (((..(((....)))))) | 51.9 °C | -22.8 kcal/mol
GCACCTGCGAAAGCATGC (((..(((....)))))) | 33.6 °C | -9.15 kcal/mol
GAGCCAGAAATGGCTC ((((((....)))))) | 66.8 °C | -32.4 kcal/mol
GTTAGAGGAAACTTTAAC ((((.((....)).)))) | 27.5 °C | -15.5 kcal/mol
GTGACCGGAAACGGTCGC (.(((((....))))).) | 63.5 °C | -19.9 kcal/mol
CGCGGATAGTCCGCG ((((((...)))))) | 63.6 °C | -40.8 kcal/mol
GTTGAGGGAAACCTTAAC (((.(((....))).))) | 37 °C | -31.4 kcal/mol
GCGGAGCGAAAGCATCGC (((..((....))..))) | 55.7 °C | -15.7 kcal/mol
GCAACGCGAAAGCCATGC (((..((....))..))) | 29.1 °C | -7.42 kcal/mol
GCGGCGTCCGC ((((...)))) | 59.9 °C | -14.7 kcal/mol
GGCCTCGAAAGAGGTGCC ((((((....)))..))) | 47.6 °C | -13.2 kcal/mol
CTGAGGAAACTCAG (((((....))))) | 47.1 °C | -20.1 kcal/mol
CACCTGAAAAGGTG (((((....))))) | 54.4 °C | -23.8 kcal/mol
GTTTCTGGAAACGGAAAC (((((.(....).))))) | 45.5 °C | -31.8 kcal/mol
CGCGGAACAATCCGCG ((((((....)))))) | 61.5 °C | -37 kcal/mol
GATTCTGGAAACAGGATC (((.(((....))).))) | 42.7 °C | -37.1 kcal/mol
GACAGCGAAAGCTGGTC ((((((....))).))) | 55 °C | -11.8 kcal/mol
CGACGACGGAAACGTTCG (((..(((....)))))) | 36.9 °C | -14.5 kcal/mol
GACTCAGGAAACTGAATC ((.((((....)))).)) | 27.7 °C | -16.3 kcal/mol
GTCGCCCCGAAAGGGGAC (((..(((....)))))) | 40.1 °C | -9.73 kcal/mol
GTTGAGACGAAAGTCAAC (((..(((....)))))) | 38.4 °C | -15.6 kcal/mol

Sequence | Tm [1] | folding enthalpy [2]
GGGGAGAAATCCCC (((((....))))) | 53.5 °C | -26.6 kcal/mol
GGCGTGGGAAACCGCGTC (.((.((....)).)).) | 52.2 °C | -27.4 kcal/mol
GATCGTGTGTACGATC ((((((....)))))) | 54.7 °C | -40.9 kcal/mol
GATCCTTGAAAGGATC ((((((....)))))) | 51.9 °C | -42.3 kcal/mol
GATCATTGTAATGATC ((((((....)))))) | 50.3 °C | -36 kcal/mol
GATCGTTGCCACGATC ((((((....)))))) | 54.5 °C | -39.9 kcal/mol
GATGGTGGAAACACTATC (((.(((....))).))) | 43.1 °C | -31 kcal/mol
GTAAGGGGAAACCCCTAC (((.(((....))).))) | 39 °C | -16.9 kcal/mol
GGGTCCTCGAAAGAGCCC (((..(((....)))))) | 40 °C | -15.3 kcal/mol
GTTGGAGGAAACTCCAAC (((((((....))))))) | 60.8 °C | -36 kcal/mol
GTTTTGGGAAACCAGAAC (((.(((....))).))) | 38.1 °C | -26.9 kcal/mol
GTGTCGCGAAAGCGTCAC (((.(((....))).))) | 63 °C | -31.9 kcal/mol
GTGTGCGAAAGCACGCAC ((((((....)))..))) | 61.1 °C | -9.49 kcal/mol
GGTCTGCGAAAGCATACC (((.(((....))).))) | 49.4 °C | -22.1 kcal/mol
GCGGTGTCCGC ((((...)))) | 58.2 °C | -23 kcal/mol
GTTCGCGAAAGCGGAAC ((((((....))).))) | 54.4 °C | -17.6 kcal/mol
GCATAAGGAAACTCATGC ((((.((....)).)))) | 30.7 °C | -25.2 kcal/mol
GATCCGCACGCGGATC ((((((....)))))) | 67.6 °C | -39.1 kcal/mol
GGGCCTTCGAAAGAACCC (((..(((....)))))) | 30.4 °C | -7.96 kcal/mol
GTGGTTGGAAACAACCGC (.(((((....))))).) | 55.7 °C | -31 kcal/mol
GGCCGTTCGAAAGAAGCC (((..(((....)))))) | 27.6 °C | -13.8 kcal/mol
GCAGAGCGAAAGCTTGGC ((..(((....)))..)) | 49.5 °C | -18.8 kcal/mol
GGATTGGGAAACCAGTCC (((.(((....))).))) | 46.9 °C | -31.1 kcal/mol

Sequence | Tm [1] | folding enthalpy [2]
GTCAGCGAAAGCTCGGAC ((((((....)))..))) | 37.3 °C | -12.4 kcal/mol
GCCATGCGAAAGCAGCGC ((..(((....)))..)) | 47 °C | -17.2 kcal/mol
GCGTTGCGAAAGCTAGGC ((.(.((....)).).)) | 48.9 °C | -19.2 kcal/mol
GCTGGAGGAAACCCCAGC (((((.(....).))))) | 52.8 °C | -38.7 kcal/mol
GTTAGTGGAAACACTGAC ((.((((....)))).)) | 44.7 °C | -24.2 kcal/mol
GGAAGCGAAAGCTATTCC ((((((....)))..))) | 35.8 °C | -14.1 kcal/mol
GACCACGGAAACATGGTC (((((.(....).))))) | 43.4 °C | -35.5 kcal/mol
GATACGACGAAAGTCATC (((..(((....)))))) | 24.6 °C | -10.6 kcal/mol
GCTTTCGAAAGAACAAGC ((((((....)))..))) | 31.8 °C | -24.3 kcal/mol
GCAAACGCGAAAGCGTGC (((..(((....)))))) | 55.7 °C | -13.7 kcal/mol
GGTTAGGGAAACCTAACC (((((((....))))))) | 58.3 °C | -46.4 kcal/mol
GACTCCCGAAAGGGCGTC (((.(((....))).))) | 53.5 °C | -27.3 kcal/mol
GCAATGCGAAAGCTTAGC ((.(.((....)).).)) | 36.4 °C | -15.9 kcal/mol
GTATTTGAAAAAATAC ((((((....)))))) | 38.1 °C | -25.2 kcal/mol
GCCCCTACGAAAGTAGGC (((..(((....)))))) | 36.7 °C | -6.61 kcal/mol
GGTTACCGAAAGGTACC (((.(((....)))))) | 51 °C | -20.4 kcal/mol
GGATGTGGAAACACGTCC (((.(((....))).))) | 53 °C | -55.2 kcal/mol
GATCGTTGTACGATC ((((((...)))))) | 61.1 °C | -38.8 kcal/mol
GCCCATCGAAAGATGGC (((.(((....)))))) | 56.1 °C | -14 kcal/mol
GCTGTCGAAAGACAAGC ((((((....))).))) | 54.4 °C | -27.8 kcal/mol
GCTAACGAAAGTTAGAGC ((((((....)))..))) | 45.8 °C | -16.1 kcal/mol
GCGAGGCGAAAGCAGCGC (((..((....))..))) | 68.9 °C | -29.9 kcal/mol
GCGTAGCGAAAGCGCCGC (((..((....))..))) | 59.7 °C | -15.9 kcal/mol
